Screen size: about 330,000 compounds; about 2,000 (0.61%) were called active.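 Rule for the calls: active = inhibition above that plate's mean sample inhibition plus 3 SD (cut at about 26% in these data); inactive = the rest.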 What follows is part of a selection rich in actives, with near analogues and random picks from the rest.
Assay: nonselective Gq signaling inhibition in CHO cells – cell-based, fluorescence, Fluo-8 calcium dye, counter-screen for OX1R antagonist project, primary screen (AID 463079);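 note: 0% = ATP-challenged DMSO wells and 100% = DMSO wells without ATP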
Details: parental CHO-K1, ATP-induced calcium, Fluo-8 fluorescence; at 5.6 µM; stronger effect = higher value
Summary of the method: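 Material: Parental CHO cells | Reagent: ATP | Compound dosing: Single nominal dose of 5.6 µM per compound | Detection: Intracellular calcium via Fluo-8 no-wash fluorescent dye | Read-out: % inhibition of ATP-induced calcium mobilization | Benchmarks: Low control ATP plus DMSO, high control DMSO only | Replicates: Singlicate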

Row | SMILES | inhibition
1 | COCCCN1C(=O)C(=O)/C(=C(/O)c2ccc(S(=O)(=O)N3CCOCC3)cc2)C1c1ccc(F)cc1 (stereo unspecified) | 14.2% (inactive)
2 | CN1CCC(=NNC(=O)CN(c2cccc(Cl)c2)S(C)(=O)=O)CC1 | -9.11% (inactive)
3 | O=C(c1cc(COc2ccc(F)c(F)c2)on1)N1CCOCC1 | -5.07% (inactive)
4 | c1ccc(CN=C2Nc3ccccc3CS2)nc1 | -13.6% (inactive)
5 | O=C1[C@@H](c2ccccc2)[C@@H](c2ccccc2)N1c1cccnc1 | 3.04% (inactive)
6 | Cc1cc(OCCCN2CCN(Cc3ccccc3)CC2)ccc1[N+](=O)[O-] | 18.6% (inactive)
7 | COC(=O)[C@@H]1C[C@@]2(O)[C@H](O)[C@H](O)[C@H](O)C[C@H]2N1Cc1ccc(C)s1 | 2.13% (inactive)
8 | CCCc1ccc(-c2csc(NC(=O)Cc3cccs3)n2)cc1 | -13.1% (inactive)
9 | CN(C)C(=O)CCc1ccc2c3c([nH]c2c1)[C@]1(CCc2ccccc2)[C@@H](C(=O)N2CCCCC2)C[C@H](CC(=O)NCCC2=CCCCC2)C(=O)N1CC3 | -31.7% (inactive)
10 | CC1(NC(=O)CCS(=O)(=O)c2ccc(Cl)cc2)CCS(=O)(=O)C1 (stereo unspecified) | -11.8% (inactive)
11 | CCOC(=O)c1ccc(NC(=O)Cn2cnc3cc(C)c(C)cc32)cc1 | 56.1% (active)
12 | CC(=O)c1cccc(OCc2cc(C(=O)NC(C)Cc3cccnc3)no2)c1 (stereo unspecified) | -20% (inactive)
13 | Cc1cc(C)c(C)c(S(=O)(=O)Nc2cccnc2)c1C | -11.2% (inactive)
14 | CCNC(=S)N1CCN(CCN=CC2=C(O)CC(C)(C)CC2=O)CC1 | -4.83% (inactive)
15 | CN(C)c1ccc(C(CC(=O)O)C(=O)O)cc1 (stereo unspecified) | 26.3% (active)
16 | COc1ccc(Cl)cc1-n1c(C)cc(C(=O)OCC(=O)N2CC(=O)Nc3ccccc32)c1C | -26.4% (inactive)
17 | Cn1nccc1C(=O)NC1CCCc2c1cnn2-c1ccc(F)cc1F (stereo unspecified) | 45.4% (active)
18 | CC(=O)Oc1ccccc1C(=O)Nc1ncc([N+](=O)[O-])s1 | 39% (active)
19 | COc1ccc(NS(=O)(=O)c2cc(NC(=O)C3CCCCC3)ccc2N2CCOCC2)cc1 | 5.3% (inactive)
20 | COc1ccc(S(=O)(=O)NCCCc2ccccc2)cc1 | 9.88% (inactive)
21 | Cc1ccc(NS(=O)(=O)c2ccc(C(C)(C)C)cc2)cn1 | -3.3% (inactive)
22 | COC(=O)Nc1ncc(CN2CCCCC2)s1 | 0.87% (inactive)
23 | COCCCNC(=O)CN1C(=O)CSc2ccc(S(=O)(=O)N3CCOCC3)cc21 | -10.9% (inactive)

Row | SMILES | inhibition
24 | CC(=O)Nc1ccc(N2C(=O)C3C4CC(=O)C(c5ccccc54)C3C2=O)cc1 (stereo unspecified) | 9.03% (inactive)
25 | CC(=O)N1CCCc2cc(S(=O)(=O)N3CCCC(C(=O)NCc4ccc(Cl)cc4)C3)ccc21 (stereo unspecified) | -11.9% (inactive)
26 | O=C(c1ccccc1Cl)N(Cc1ccccc1F)N1C(=O)CCCC1=O | 6.42% (inactive)
27 | CCCc1ccc(C(=O)COC(=O)CN2C(=O)NC3(CCCCC3C)C2=O)cc1 (stereo unspecified) | -23.9% (inactive)
28 | CN(C(=O)CC1C(=O)NCCN1Cc1ccc(F)cc1Cl)C1CCCCC1 (stereo unspecified) | -17.1% (inactive)
29 | CC(=O)c1c(C)n(-c2ccc(C)cc2)c2ccc(O)cc12 | 81.6% (active)
30 | CC1(C)CC[C@@]2(C(=O)O)C(C1)C1=CCC3[C@@]4(C)CC[C@H](O)C(C)(C)C4CC[C@@]3(C)[C@]1(C)C[C@H]2O (stereo partly specified) | 93.2% (active)
31 | COc1ccc(-c2csc(NC(=O)COC(=O)Cc3ccc(Cl)cc3Cl)n2)cc1 | -7.84% (inactive)
32 | CC1(C)C2CCC1(C)C(OC(=O)c1ccc(O)cc1)C2 (stereo unspecified) | 76.2% (active)
33 | CCOc1ccc(NS(=O)(=O)c2ccc(C)c(C(N)=O)c2)cc1 | -5.42% (inactive)
34 | C/C(=N\NC(=O)CNC(=O)C(c1ccccc1)c1ccccc1)c1ccc(C)cc1 | 30.7% (active)
35 | COc1cccc(CNC(C)C(=O)Nc2ccc(S(=O)(=O)N3CCCC3)cc2)c1 (stereo unspecified) | -9.95% (inactive)
36 | O=C(CNC(=O)c1ccc(Br)o1)NCC1CCCO1 (stereo unspecified) | 4.99% (inactive)
37 | Cc1cc(C(F)F)n2nc(C(=O)Nc3ccc(S(=O)(=O)NC45CC6CC(CC(C6)C4)C5)cc3)nc2n1 | -7.46% (inactive)
38 | Cc1cccc(C(=O)OCC(=O)Nc2sc3c(c2C#N)CCC3)c1 | -1.94% (inactive)
39 | CC(C)(C)c1ccc(CCC2OCC(CN3CCOCC3)O2)cc1 (stereo unspecified) | -9.27% (inactive)
40 | CN(C)S(=O)(=O)N1CCC(Oc2cccc(C(=O)NCCCC3CCCC3)c2)CC1 | 23.8% (inactive)
41 | CCN(CC)C(=O)N(CC)Cc1ccccc1 | -0.04% (inactive)
42 | O=C(NC(=S)NC1CCSC1=O)c1ccccc1F (stereo unspecified) | -7.55% (inactive)
43 | Cc1ccc(S(=O)(=O)Nc2ccc3ncccc3c2)cc1 | 37.3% (active)
44 | CCCCCNC(=O)C1c2ccccc2Oc2ccccc21 | -8.91% (inactive)
45 | O=C(/C=C/c1ccc2c(c1)OCCO2)c1ccc(O)cc1 | 3.62% (inactive)
46 | O=C(N/C(=C\c1ccc(F)cc1)C(=O)N1CCCCCC1)c1ccccc1 | -14% (inactive)

Row | SMILES | inhibition
47 | Cc1ccc(CN(Cc2cccnc2)C(=S)Nc2cccc(Cl)c2C)cc1 | -2.11% (inactive)
48 | CC(=O)N(O)CCCCCNC(=O)CCC(=O)N(O)CCCCCNC(=O)CCC(=O)N(O)CCCCCNC(=O)CCC(=O)O | -0.82% (inactive)
49 | CC1(C)C2CCC1(C)C(OC(=O)CCn1ccnc1)C2 (stereo unspecified) | -13.9% (inactive)
50 | CSc1sc(C)cc1C1C(C#N)=C(N)N(c2cccnc2)C2=C1C(=O)CCC2 (stereo unspecified) | -13.3% (inactive)
51 | CC(C)Cc1nnc(NC(=O)CCNC(=O)c2ccccc2Cl)s1 | -7.69% (inactive)
52 | CC[C@]12c3[nH]c4cc(CCC(=O)N(C)C)ccc4c3CCN1C(=O)[C@@H](CC(=O)NCCCN(C)C)C[C@@H]2C(=O)N1CCN(C(=O)c2ccco2)CC1 | -12.2% (inactive)
53 | COc1ccc(S(=O)(=O)NCCCCOc2ccc(Cl)cc2)cc1 | 62.1% (active)
54 | COc1ccc(-n2c(C)cc(C(=O)COC(=O)c3cc(OC)c(OC)cc3NC(=O)c3cccs3)c2C)cc1 | -15.5% (inactive)
55 | CC1(C)CC[C@]2(C(=O)O)CC[C@]3(C)C(=CCC4[C@@]5(C)CC[C@H](O)C(C)(C)C5[C@H](O)C[C@]43C)[C@@H]2C1 (stereo partly specified) | -9.31% (inactive)
56 | CCC(C(=O)OCC(=O)Nc1ccc(C(=O)Nc2ccc(OC)cc2)cc1)c1ccccc1 (stereo unspecified) | 2.63% (inactive)
57 | CSc1nccc(NC(=O)c2ccc(C(C)(C)C)cc2)n1 | 33.6% (active)
58 | Cc1ccc(O/C=C2\OC(=O)c3ccccc32)cc1 | 3.04% (inactive)
59 | CCN1CCN(c2ccc(NC(=O)c3cnccn3)cc2)CC1 | -2.98% (inactive)
60 | Cc1ccc(OCc2cc(C(=O)N(C)CCc3ccccc3)no2)cc1C | -11.5% (inactive)
61 | Cc1ccc(Cl)c(NC(=O)CN(C)CC(=O)Nc2ccc(F)c(F)c2F)c1Cl | -2.12% (inactive)
62 | CCOC(=O)N1CCN(C(=O)c2ccc(S(=O)(=O)Nc3cccc(C(F)(F)F)c3)cc2)CC1 | 10.1% (inactive)
63 | COc1ccccc1Oc1ccc(S(=O)(=O)Nc2cccnc2)cc1 | 36.9% (active)
64 | CC[C@]12c3[nH]c4ccc(OC)cc4c3CCN1C(=O)C(CC(=O)NCCN1CCOCC1)C[C@@H]2C(=O)N1CCN(C(=O)C2CC2)CC1 (stereo partly specified) | -9.94% (inactive)
65 | CCN(CC)S(=O)(=O)c1ccc(N(C)Cc2cccc(OC)c2OC)nc1 | 28.5% (inactive)
66 | Cc1ccc(-c2cccc([C@H]3[C@@H]4C=CC[C@@H](C)[C@@H]4C(=O)N3Cc3ccccc3)c2)cc1 | -46.9% (inactive)
67 | O=C(NCCN=C1NS(=O)(=O)c2ccccc21)c1ccc(S(=O)(=O)N2CCOCC2)cc1 | -2.4% (inactive)
68 | O=C(NCCc1ccc(C(F)(F)F)cc1)c1ccc2c(c1)OCO2 | 40.1% (active)
69 | COc1cc(OC)c(-n2c(C)cc(C=O)c2C)cc1Cl | -12.5% (inactive)

Row | SMILES | inhibition
70 | COc1ccc(-c2noc(C(C)NS(=O)(=O)c3ccc(NC(C)=O)cc3)n2)cc1 (stereo unspecified) | -2.83% (inactive)
71 | COc1cc(SC#N)ccc1N=Cc1c(C)[nH]n(-c2ccc(C)cc2)c1=O | 96.8% (active)
72 | CC(=O)NCC(=O)NC1CCCc2c1cnn2-c1ccccc1F (stereo unspecified) | 10.8% (inactive)
73 | Cc1nc2ccccc2c(=O)n1NC(=O)c1ccccc1 | -3.13% (inactive)
74 | CN(c1ccccc1)c1ccc(/C=c2\s/c(=C(/C#N)C(=O)C(C)(C)C)n(Cc3ccco3)c2=O)cc1 | 47.5% (active)
75 | CSc1ccccc1C(=O)Nc1cccc(C(C)=O)c1 | -10% (inactive)
76 | COc1ccc(S(=O)(=O)Nc2ccc3oc(C)c(C(C)=O)c3c2)cc1 | 40.8% (active)
77 | Cc1nc(-c2ccc(F)cc2)c(CC(=O)Nc2cccc(S(=O)(=O)N3CCOCC3)c2)s1 | -17.7% (inactive)
78 | O=C(NCCc1c[nH]c2ccc(Cl)cc12)c1ccc([N+](=O)[O-])cc1 | 8.94% (inactive)
79 | CC(C)Cc1cc(C(=O)NCCc2ccccc2)no1 | -2.04% (inactive)
80 | Cc1ccc(C)c(S(=O)(=O)N2CCN(c3ncnc4sccc34)CC2)c1 | 62.3% (active)
81 | N#C/C(=C\c1ccccc1)c1n[nH]c(Cn2cncn2)n1 | -15.2% (inactive)
82 | CC1=C/C(=N\OS(=O)(=O)c2ccccc2)C=CC1=O | 46% (active)
83 | Cc1cc(C(=O)NC2CCCc3c2cnn3-c2cccc(C)c2C)c(C)o1 (stereo unspecified) | 2.39% (inactive)
84 | CS(=O)(=O)N(CC(=O)Nc1ccc(Cl)c(Cl)c1)C1CCCCC1 | -5.86% (inactive)
85 | O=C(NCC1CCCO1)/C(=C/c1ccc(Cl)cc1)NC(=O)c1ccccc1 (stereo unspecified) | -2.9% (inactive)
86 | COc1ccc(OC)c(-c2csc(NC(=O)COC(=O)C3CC3)n2)c1 | -16.7% (inactive)
87 | COc1cccc(CNc2nc(C(F)(F)F)nc3ccccc23)c1 | -21.9% (inactive)
88 | O=C(Nc1ccc2c(c1)OCCO2)c1cnccn1 | -2.07% (inactive)
89 | CCN(CC)C(=O)c1sc(NC(=O)c2ccco2)c(C#N)c1C | -6.79% (inactive)
90 | Cc1ccc([C@@H]2CC=C(C(=O)O)[C@H](c3cccc(Cl)c3)N2S(=O)(=O)c2ccc(C)cc2)cc1 | -14.4% (inactive)
91 | N#Cc1ccc(Oc2ccc(C(F)(F)F)cc2NC(=O)c2ccc(F)cc2)cc1 | -13.8% (inactive)

From PubChem BioAssay AID463079 (The Scripps Research Institute Molecular Screening Center, 2010)
